Calls of active or inactive are those of the source.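 Rule for the calls, unless noted: active = NADPH fluorescence slope more negative than the mean of all samples by about 3 SD, 99.7% confidence; inactive = the rest.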
Columns and labels:
[1] = inhibitors of TNFa-induced NFkB p65 translocation, primary screen, imaging, HUVEC, MLSMR starter and 10KST1 sets (AID 438;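 active = inhibition above 20% together with a positive visual image hit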;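 note: compound added about 3h40 before a 20 min TNFalpha stimulation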;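 for inhibition: signal is the nuclear over cytoplasmic p65 intensity ratio per well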); settings: HUVEC TNFa-induced p65 nuclear translocation; cell count: measured here: nuclei count (cytotoxicity indicator), at 2.08 µM; inhibition: at 2 µM, stronger effect = higher value, 0% TNFa-plus-vehicle, 100% no-TNFa wells
[2] = inhibitors of mutant huntingtin aggregation, primary screen, imaging, exon1htt(103Q)mCFP cells, high-content imaging (AID 483;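 active = visual image review flags a hit and inhibition of aggregation exceeds 20%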;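 note: compound exposure lasted 3 days before fixation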;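 for nuclei count: percent of the per-plate median nuclei count of sample wells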); settings: exon1htt(103Q)mCFP cell line, aggregate imaging, at 2 µM; inhibition of aggregation: stronger effect = higher value; nuclei count: measured here: cell count, toxicity
[3] = inhibitors of E-selectin induction by TNFa, primary screen, imaging, HUVEC, immunofluorescence, MLSMR starter and 10KST1 sets (AID 487;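 active = visually confirmed hit in the image check and inhibition above 20%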;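 for inhibition: signal is fraction of cell area covered by stained E-selectin grains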;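 for nuclei count: 100% = median nuclei count of all wells on the same plate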); settings: HUVEC TNFalpha-induced E-selectin immunofluorescence imaging, at 2 µM; inhibition: stronger effect = higher value; nuclei count: measured here: cell number, toxicity
[4] = biological target: Voltage-gated potassium channel subunit beta-2 (Rattus norvegicus) (UniProt P62483); assay: KvBeta enzyme negative modulators, primary screen, biochemical, NADPH fluorescence (AID 622;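 active = fluorescence slope higher than the sample average by over 3 SD, cut at about -0.22 in these data, passing the limit was not always enough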;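 note: slope of raw intensity against log time taken from 70 to 1610 s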); settings: recombinant KvBeta, 4-cyanobenzaldehyde reduction, at 10 µM, stronger effect = higher value
Chain of Voltage-gated potassium channel subunit beta-2 (Rattus norvegicus) (P62483 whole entry, looked up): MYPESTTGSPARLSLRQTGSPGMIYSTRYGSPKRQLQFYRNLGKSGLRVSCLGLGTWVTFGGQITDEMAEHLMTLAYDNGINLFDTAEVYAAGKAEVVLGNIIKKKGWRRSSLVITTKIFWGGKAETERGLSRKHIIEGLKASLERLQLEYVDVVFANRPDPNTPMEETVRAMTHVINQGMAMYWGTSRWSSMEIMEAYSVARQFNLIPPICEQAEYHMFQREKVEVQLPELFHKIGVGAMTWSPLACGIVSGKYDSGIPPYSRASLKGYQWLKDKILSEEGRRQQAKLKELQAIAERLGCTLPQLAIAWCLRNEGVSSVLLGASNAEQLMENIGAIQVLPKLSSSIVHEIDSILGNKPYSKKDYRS

[5] = biological target: Voltage-gated potassium channel subunit beta-2 (Rattus norvegicus) (UniProt P62483); assay: KvBeta positive modulators, primary screen, biochemical, NADPH fluorescence (AID 623); settings: Recombinant KvBeta, NADPH fluorescence decrease slope, 10 min; at 10 µM; stronger effect = lower value;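 note: fluorescence intensity change per second fitted from 20 to 320 s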
[6] = biological target: Muscarinic acetylcholine receptor M4 (Homo sapiens) (UniProt P08173); assay: compounds altering M4/GIRK thallium flux, either direction, primary screen, M4 allosteric agonist project, cell-based, HEK293 M4/GIRK, BTC-AM (AID 625;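 active = fluorescence slope after compound addition differing from the mean of all tested samples at 99.7% confidence, mostly higher but some lower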;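 note: thallium influx through GIRK channels coupled to M4 in HEK293 cells with BTC-AM dye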); settings: at 10 µM, actives lie on both sides
Chain of Muscarinic acetylcholine receptor M4 (Homo sapiens) (P08173 whole entry, looked up): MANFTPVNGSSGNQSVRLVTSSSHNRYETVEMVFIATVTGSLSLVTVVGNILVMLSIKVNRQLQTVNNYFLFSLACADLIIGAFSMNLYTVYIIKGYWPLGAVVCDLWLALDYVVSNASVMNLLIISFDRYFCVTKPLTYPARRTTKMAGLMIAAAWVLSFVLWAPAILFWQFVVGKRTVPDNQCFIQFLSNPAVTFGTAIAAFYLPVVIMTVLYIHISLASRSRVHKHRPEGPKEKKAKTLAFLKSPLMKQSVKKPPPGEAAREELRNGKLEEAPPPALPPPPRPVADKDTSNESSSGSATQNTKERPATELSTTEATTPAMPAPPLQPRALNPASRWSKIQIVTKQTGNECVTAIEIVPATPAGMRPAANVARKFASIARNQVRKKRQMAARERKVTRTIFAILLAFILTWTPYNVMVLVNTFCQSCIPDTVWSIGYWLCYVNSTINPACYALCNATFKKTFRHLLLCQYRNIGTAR
In short: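 Material – HEK293 cells with M4 receptor and GIRK channels · Buffer or medium – pH 7.3 thallium assay buffer · Doses – one dose, 10 µM final · Timing – cells overnight at 37 °C, BTC-AM loading 1 h, reads 2 min total · Measured by – kinetic fluorescence with BTC-AM dye · Controls – carbachol and DMSO controls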

[7] = inhibitors of Sendai virus-induced IRF3 signaling, primary screen, TLR/RLR signaling modifier project, cell-based, Sendai virus stimulus, luciferase, 10K MLSCN set (AID 602276;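 active = inhibition at or above 50% at 10 µM; inactive = inhibition below 50%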;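 note: firefly luciferase from ISG56 promoter only with Renilla not read in this screen; 0% = Sendai virus plus DMSO and 100% = medium plus DMSO without virus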); settings: HEK293 RL24 IRF3 luciferase reporter, at 10 µM, stronger effect = higher value
[8] = inhibitors of poly I:C-induced TLR3 signaling, primary screen, cell-based, poly I:C stimulus, luciferase, 10K MLSCN set (AID 602277;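 active = inhibition of the reporter signal at or above 50%; inactive = inhibition below 50%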); settings: HEK293-TLR3 RL24 IRF3 luciferase reporter, at 10 µM, stronger effect = higher value

Row | Structure (SMILES) | cell count [1] | inhibition [1] | inhibition of aggregation [2] | nuclei count [2] | inhibition [3] | nuclei count [3] | fluorescence slope [4] | NADPH fluorescence slope [5] | fluorescence slope [6] | inhibition [7] | inhibition [8]
1 | CC(C)(C)OC(=O)N1CCC(C(=O)N[C@H](Cc2ccccc2)C(=O)O)CC1 | 523 | -7.8% (inactive) | 19.6% (inactive) | 85.5% | -11.8% (inactive) | 89.3% | -0.323 (inactive) | -5.3e-05 (inactive) | 0.00514 (inactive) | 15.3% (inactive) | 18.1% (inactive)
2 | CCOC(=O)c1sc(N2C(=O)C(O)=C(C(=O)c3ccco3)C2c2ccccc2)nc1C (stereo not drawn) | 425 | 2.8% (inactive) | 9.3% (inactive) | 102% | -43.5% (inactive) | 97.4% | -0.37 (inactive) | -5.7e-05 (inactive) | 0.00663 (inactive) | 6.84% (inactive) | -6.96% (inactive)
3 | Cc1cc(-c2ccccc2)c2c3c(cn2n1)c(=O)n(C)c(=O)n3C | 386 | 2% (inactive) | -0.2% (inactive) | 116% | -14.4% (inactive) | 86.7% | -0.59 (inactive) | -1.7e-06 (inactive) | 0.00111 (inactive) | 17.8% (inactive) | 27.8% (inactive)
4 | Cc1cc(NC(=O)c2cnn3cccnc23)no1 | 467 | 0.3% (inactive) | 3.3% (inactive) | 104% | -33.8% (inactive) | 119% | -0.613 (inactive) | -4.3e-05 (inactive) | 0.00996 (inactive) | -57.6% (inactive) | -124% (inactive)
5 | Cc1csc(SCC(=O)NC(=O)NCc2ccccc2)n1 | 624 | -17.1% (inactive) | -16.6% (inactive) | 114% | -30.3% (inactive) | 123% | -0.407 (inactive) | 9.9e-05 (inactive) | 0.0067 (inactive) | 15.1% (inactive) | 20% (inactive)
6 | CN1C(=O)CSc2ccc(NC(=O)N3CCN(c4ccccn4)CC3)cc21 | 589 | -16.4% (inactive) | -49% (inactive) | 76.7% | -57.6% (inactive) | 112% | -0.455 (inactive) | 8e-05 (inactive) | 0.00601 (inactive) | -6.76% (inactive) | 21.6% (inactive)
7 | CC(C)(C)N(Cc1cc2ccccc2[nH]c1=O)C(=O)C1CCCCC1 | 510 | -1.4% (inactive) | -4.5% (inactive) | 110% | 4% (inactive) | 95.6% | -0.455 (inactive) | -7.9e-05 (inactive) | 0.00597 (inactive) | -3.62% (inactive) | 9.15% (inactive)
8 | Cc1nnc(SCC(=O)Nc2ccc3c(c2)OCCO3)n1CC1CCCO1 (stereo not drawn) | 662 | -5% (inactive) | -0.8% (inactive) | 105% | -39.4% (inactive) | 114% | -0.341 (inactive) | -5.6e-05 (inactive) | 0.00537 (inactive) | 14.8% (inactive) | 7.29% (inactive)
9 | Cc1cccc(OCC(=O)N2CCC(c3ccccc3)C2)c1 (stereo not drawn) | 380 | 4.3% (inactive) | -13.6% (inactive) | 101% | -6.3% (inactive) | 115% | -0.426 (inactive) | 1.1e-05 (inactive) | 0.0091 (inactive) | -65.5% (inactive) | -177% (inactive)
10 | COc1ccc(OC)c(S(=O)(=O)Nc2ccc(C(N)=O)cc2)c1 | 684 | -2.6% (inactive) | -13.7% (inactive) | 107% | -57% (inactive) | 113% | -0.519 (inactive) | -0.000185 (inactive) | 0.00432 (inactive) | 18.4% (inactive) | 23.9% (inactive)
11 | Nc1nnc(Cc2ccc(Cl)cc2)s1 | 331 | 7.5% (inactive) | -4.2% (inactive) | 92.7% | -130% (inactive) | 115% | -0.483 (inactive) | -7.5e-05 (inactive) | 0.00532 (inactive) | 11.6% (inactive) | 13% (inactive)
12 | C/C(CC(O)(/C=N/O)c1ccccc1)=N\O (stereo not drawn) | 343 | 2.4% (inactive) | 4% (inactive) | 97% | -60.1% (inactive) | 120% | -0.569 (inactive) | -5.8e-05 (inactive) | 0.00371 (inactive) | 14.3% (inactive) | 15.7% (inactive)
13 | CC1CC(=O)C2=C(C1)OC(N)=C(C#N)C2c1coc2ccccc2c1=O (stereo not drawn) | 282 | -10.1% (inactive) | 8.2% (inactive) | 79.3% | 24.1% (inactive) | 82.2% | -0.514 (inactive) | -4.1e-05 (inactive) | 0.00433 (inactive) | 19.2% (inactive) | 23.4% (inactive)
14 | O=C(Cc1ccc(Br)cc1)N1CCCCCC1 | 358 | -0.2% (inactive) | 1.7% (inactive) | 99.5% | -68.6% (inactive) | 99.7% | -0.657 (inactive) | 1.8e-05 (inactive) | 0.00369 (inactive) | -33.9% (inactive) | -69.5% (inactive)
15 | CC1CCN(C(=O)Cn2c(=O)oc3ccccc32)CC1 | 322 | -0.6% (inactive) | 15.4% (inactive) | 100% | -222% (inactive) | 104% | -0.57 (inactive) | 4.8e-06 (inactive) | 0.00554 (inactive) | -14.5% (inactive) | -12.5% (inactive)
16 | COc1cccc(CN(C)CC(=O)NC(=O)NCc2ccco2)c1 | 608 | 2.7% (inactive) | -3.5% (inactive) | 101% | -58.6% (inactive) | 180% | -0.49 (inactive) | 2.9e-05 (inactive) | 0.00617 (inactive) | -13.4% (inactive) | -18.8% (inactive)
17 | Cc1cc(C)c(Cn2c(=O)n(CCCC(=O)NCc3ccco3)c(=O)c3ccccc32)c(C)c1 | 744 | -4.2% (inactive) | 5.8% (inactive) | 100% | -64.2% (inactive) | 112% | -0.578 (inactive) | -2.4e-05 (inactive) | 0.00693 (inactive) | 14.8% (inactive) | 17.8% (inactive)
18 | O=C(CSc1nnc(-c2cccs2)o1)N1CCOCC1 | 280 | -13.9% (inactive) | -11.6% (inactive) | 88.7% | -6.3% (inactive) | 118% | -0.539 (inactive) | -3.4e-05 (inactive) | 0.0054 (inactive) | -8.48% (inactive) | -10.8% (inactive)
19 | COc1ccc(C2C(C(=O)c3sc(C)nc3C)=C(O)C(=O)N2CCN2CCOCC2)cc1 (stereo not drawn) | 438 | 4.5% (inactive) | 0.7% (inactive) | 107% | 31.3% (inactive) | 84.8% | -0.531 (inactive) | -5.5e-05 (inactive) | 0.00651 (inactive) | 4% (inactive) | 1.15% (inactive)
20 | Cc1ccc(CNC(=O)C2CCN(S(=O)(=O)c3c(C)noc3C)CC2)cc1 | 475 | 4.8% (inactive) | 14% (inactive) | 91.5% | -2.1% (inactive) | 104% | -0.493 (inactive) | 8.6e-05 (inactive) | 0.00571 (inactive) | -1.36% (inactive) | 6.94% (inactive)
21 | Cc1ccc(NC(=O)c2oc3ccc(S(=O)(=O)N4CCOCC4)cc3c2C)cc1C | 357 | -20.4% (inactive) | -20.5% (inactive) | 109% | -98.4% (inactive) | 133% | -0.278 (inactive) | 2.2e-05 (inactive) | 0.00768 (inactive) | 11% (inactive) | 13.9% (inactive)
22 | Clc1ccc(SCCCCn2ccnc2)cc1 | 289 | -10.4% (inactive) | 0.8% (inactive) | 101% | -114% (inactive) | 115% | -0.306 (inactive) | -1.2e-05 (inactive) | 0.00775 (inactive) | -17.8% (inactive) | -10.6% (inactive)
23 | O=C(CN1CCCN(S(=O)(=O)c2ccc(Br)cc2)CC1)Nc1ccc2cn[nH]c2c1 | 432 | -1.3% (inactive) | 11% (inactive) | 103% | -23.3% (inactive) | 134% | -0.517 (inactive) | -0.000173 (inactive) | 0.00424 (inactive) | -14.5% (inactive) | 2.45% (inactive)
24 | COc1cccc(-n2nnc3c(=O)n(Cc4cccc(F)c4)cnc32)c1 | 421 | -1.7% (inactive) | -11.5% (inactive) | 127% | -3.7% (inactive) | 117% | -0.304 (inactive) | -7e-06 (inactive) | 0.00737 (inactive) | -8.19% (inactive) | -14% (inactive)
25 | CN1CCN(C(=O)CN(Cc2ccc(Cl)cc2)S(C)(=O)=O)CC1 | 242 | -2.8% (inactive) | 6.8% (inactive) | 92% | -25% (inactive) | 110% | -0.535 (inactive) | 9.7e-06 (inactive) | 0.00447 (inactive) | 18% (inactive) | 19.4% (inactive)
26 | O=C(CCn1c(=O)sc2ccccc21)Nc1cccnc1 | 572 | -7.6% (inactive) | 20.2% (inactive) | 81.9% | -11.2% (inactive) | 110% | -0.443 (inactive) | 0.000131 (inactive) | 0.00603 (inactive) | 8.62% (inactive) | 10.8% (inactive)
27 | CC1c2nc3ccccc3n2C(CC(=O)NCc2ccccn2)C(=O)N1Cc1ccccc1 (stereo not drawn) | 678 | -3.4% (inactive) | -12.5% (inactive) | 119% | -115% (inactive) | 119% | -0.505 (inactive) | -1.2e-05 (inactive) | 0.0053 (inactive) | 15% (inactive) | 22.6% (inactive)
28 | COc1ccc(N2CCN(C(=O)CSc3nnc(Cn4nnc5ccccc54)n3C)CC2)cc1 | 525 | 5.7% (inactive) | -2.8% (inactive) | 103% | -48.7% (inactive) | 101% | -0.578 (inactive) | -2.5e-05 (inactive) | 0.0066 (inactive) | -9.14% (inactive) | -5.63% (inactive)

Reference: PubChem BioAssay
